Measurements reported in ChEMBL document CHEMBL4043093, “2-Oxo-3, 4-dihydropyrimido[4, 5-d]pyrimidinyl derivatives as new irreversible pan fibroblast growth factor receptor (FGFR) inhibitors” (Eur J Med Chem, 2017).

Experiments:
[1] = target: Receptor tyrosine-protein kinase erbB-4 (Homo sapiens) (UniProt Q15303); test: Inhibition of wild-type human partial length ERBB4 (L690 to K994 residues) expressed in Escherichia coli BL21 assessed as residual activity at 1000 nM after 30 mins by Kinomescan method relative to control
[2] = target: Serine/threonine-protein kinase DCLK1 (Homo sapiens) (UniProt O15075); test: Inhibition of wild-type human partial length DCAMKL1 (L270 to A662 residues) expressed in HEK293 cells assessed as residual activity at 1000 nM after 30 mins by Kinomescan method relative to control; type: cell-based
[3] = target: Serine/threonine-protein kinase STK11 (Homo sapiens) (UniProt Q15831); test: Inhibition of wild-type human full length LKB1 (M1 to Q433 residues) expressed in Escherichia coli BL21 assessed as residual activity at 1000 nM after 30 mins by Kinomescan method relative to control
Outline: (§1)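 Single-concentration screen at 1 µM across a 456-kinase KINOMEscan panel. The read-out is Percent Control for each kinase.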

[4] = target: Death-associated protein kinase 2 (Homo sapiens) (UniProt Q9UIK4); test: Inhibition of wild-type human full length DAPK2 (M1 to S370 residues) expressed in Escherichia coli BL21 assessed as residual activity at 1000 nM after 30 mins by Kinomescan method relative to control; outline: as §1
[5] = target: Mitogen-activated protein kinase 6 (Homo sapiens) (UniProt Q16659); test: Inhibition of wild-type human partial length ERK3 (M1 to P413 residues) expressed in Escherichia coli BL21 assessed as residual activity at 1000 nM after 30 mins by Kinomescan method relative to control
[6] = organism: Homo sapiens; test: Inhibition of human partial length FLT3 ITD mutant expressed in Escherichia coli BL21 assessed as residual activity at 1000 nM after 30 mins by Kinomescan method relative to control
Outline: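 KINOMEscan binding panel of 456 kinases, with the test compound at a single concentration of 1 µM. Read-out is Percent Control.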

[7] = system: Tyrosine-protein kinase ABL1 (Homo sapiens), P00519 [E255K]; test: Inhibition of human phosphorylated ABL1 E255K mutant (S229 to K512 residues) expressed in HEK293 cells assessed as residual activity at 1000 nM after 30 mins by Kinomescan method relative to control; type: cell-based
Outline: (§2)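 Single-point screen at a fixed 1 µM, run within a 456-kinase DiscoveRx KINOMEscan panel. Each kinase's read-out is Percent Control, i.e. signal relative to a control without compound. Hits were scored by a Percent Control < 35 cut-off, and an S(35) selectivity score was calculated across the non-mutant kinases.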

[8] = target: Serine/threonine-protein kinase 35 (Homo sapiens) (UniProt Q8TDR2); test: Inhibition of wild-type human partial length STK35 (G182 to A534 residues) expressed in Escherichia coli BL21 assessed as residual activity at 1000 nM after 30 mins by Kinomescan method relative to control
[9] = system: Proto-oncogene tyrosine-protein kinase receptor Ret (Homo sapiens), P07949 [V804L]; test: Inhibition of human partial length RET V804L mutant (E713 to D1014 residues) expressed in Escherichia coli BL21 assessed as residual activity at 1000 nM after 30 mins by Kinomescan method relative to control; outline: as §2
[10] = target: Dual specificity mitogen-activated protein kinase kinase 2 (Homo sapiens) (UniProt P36507); test: Inhibition of wild-type human full length MEK2 (M1 to V400 residues) expressed in HEK293 cells assessed as residual activity at 1000 nM after 30 mins by Kinomescan method relative to control; type: cell-based; outline: as §1
[11] = target: Serine/threonine-protein kinase ULK2 (Homo sapiens) (UniProt Q8IYT8); test: Inhibition of wild-type human partial length ULK2 (M1 to S301 residues) expressed in HEK293 cells assessed as residual activity at 1000 nM after 30 mins by Kinomescan method relative to control; type: cell-based
[12] = target: Protein kinase C eta type (Homo sapiens) (UniProt P24723); test: Inhibition of wild-type human partial length PRKCH (S324 to P683 residues) expressed in Escherichia coli BL21 assessed as residual activity at 1000 nM after 30 mins by Kinomescan method relative to control
[13] = target: Mitogen-activated protein kinase kinase kinase kinase 1 (Homo sapiens) (UniProt Q92918); test: Inhibition of wild-type human full length HPK1 (M1 to R799 residues) expressed in Escherichia coli BL21 assessed as residual activity at 1000 nM after 30 mins by Kinomescan method relative to control; outline: as §1
[14] = target: Receptor-interacting serine/threonine-protein kinase 4 (Homo sapiens) (UniProt P57078); test: Inhibition of wild-type human partial length RIPK4 (M1 to V303 residues) expressed in HEK293 cells assessed as residual activity at 1000 nM after 30 mins by Kinomescan method relative to control; type: cell-based
[15] = target: Casein kinase I isoform delta (Homo sapiens) (UniProt P48730); test: Inhibition of wild-type human full length CSNK1D (M1 to K409 residues) expressed in Escherichia coli BL21 assessed as residual activity at 1000 nM after 30 mins by Kinomescan method relative to control; outline: as §2
[16] = target: Calcium/calmodulin-dependent protein kinase type II subunit beta (Homo sapiens) (UniProt Q13554); test: Inhibition of wild-type human partial length CAMK2B (M1 to Q380 residues) expressed in Escherichia coli BL21 assessed as residual activity at 1000 nM after 30 mins by Kinomescan method relative to control
[17] = target: Serine/threonine-protein kinase NIM1 (Homo sapiens) (UniProt Q8IY84); test: Inhibition of wild-type human partial length NIM1 (Q44 to N355 residues) expressed in HEK293 cells assessed as residual activity at 1000 nM after 30 mins by Kinomescan method relative to control; type: cell-based
[18] = target: Misshapen-like kinase 1 (Homo sapiens) (UniProt Q8N4C8); test: Inhibition of wild-type human partial length MINK (M1 to K312 residues) expressed in HEK293 cells assessed as residual activity at 1000 nM after 30 mins by Kinomescan method relative to control; type: cell-based
[19] = target: Phosphatidylinositol 3-kinase C2 domain-containing subunit gamma (Homo sapiens) (UniProt O75747); test: Inhibition of wild-type human partial length PIK3C2G (M1 to I1446 residues) expressed in HEK293 cells assessed as residual activity at 1000 nM after 30 mins by Kinomescan method relative to control; type: cell-based
[20] = target: Mitogen-activated protein kinase 9 (Homo sapiens) (UniProt P45984); test: Inhibition of wild-type human full length JNK2 (M1 to Q382 residues) expressed in HEK293 cells assessed as residual activity at 1000 nM after 30 mins by Kinomescan method relative to control; type: cell-based; outline: as §1
[21] = target: Serine/threonine-protein kinase 38-like (Homo sapiens) (UniProt Q9Y2H1); test: Inhibition of wild-type human partial length NDR2 (N34 to E447 residues) expressed in Escherichia coli BL21 assessed as residual activity at 1000 nM after 30 mins by Kinomescan method relative to control
[22] = target: Cyclin-G-associated kinase (Homo sapiens) (UniProt O14976); test: Inhibition of wild-type human partial length GAK (G13 to Y338 residues) expressed in Escherichia coli BL21 assessed as residual activity at 1000 nM after 30 mins by Kinomescan method relative to control

Serine/threonine-protein kinase STK11 (Homo sapiens), sequence (Q15831 whole entry, the tested form may be a part): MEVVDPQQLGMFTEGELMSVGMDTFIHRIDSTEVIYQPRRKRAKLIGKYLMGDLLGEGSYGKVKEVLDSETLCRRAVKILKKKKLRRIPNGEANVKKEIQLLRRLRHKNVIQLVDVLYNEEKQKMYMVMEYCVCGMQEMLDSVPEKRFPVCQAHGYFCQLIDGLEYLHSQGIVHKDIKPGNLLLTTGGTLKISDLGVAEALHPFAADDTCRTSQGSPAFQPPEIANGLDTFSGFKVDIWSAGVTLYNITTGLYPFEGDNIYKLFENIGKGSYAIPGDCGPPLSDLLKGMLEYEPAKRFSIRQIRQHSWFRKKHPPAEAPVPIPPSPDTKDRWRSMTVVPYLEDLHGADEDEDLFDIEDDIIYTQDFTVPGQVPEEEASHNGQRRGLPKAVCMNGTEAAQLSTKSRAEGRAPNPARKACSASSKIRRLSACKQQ
Dual specificity mitogen-activated protein kinase kinase 2 (Homo sapiens), sequence (P36507 whole entry, the tested form may be a part): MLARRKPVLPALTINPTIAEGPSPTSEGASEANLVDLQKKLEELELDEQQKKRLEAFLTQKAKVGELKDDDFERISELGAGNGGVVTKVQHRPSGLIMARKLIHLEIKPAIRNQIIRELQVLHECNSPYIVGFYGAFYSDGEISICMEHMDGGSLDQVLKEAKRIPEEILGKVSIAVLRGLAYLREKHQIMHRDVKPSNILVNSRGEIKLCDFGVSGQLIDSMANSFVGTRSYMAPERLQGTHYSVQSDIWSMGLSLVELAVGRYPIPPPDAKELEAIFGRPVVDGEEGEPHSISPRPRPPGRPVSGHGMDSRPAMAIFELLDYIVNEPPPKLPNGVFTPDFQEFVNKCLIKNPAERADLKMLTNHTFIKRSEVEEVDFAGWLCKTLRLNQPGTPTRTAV
Mitogen-activated protein kinase kinase kinase kinase 1 (Homo sapiens), sequence (Q92918 whole entry, looked up, the tested form may be a part): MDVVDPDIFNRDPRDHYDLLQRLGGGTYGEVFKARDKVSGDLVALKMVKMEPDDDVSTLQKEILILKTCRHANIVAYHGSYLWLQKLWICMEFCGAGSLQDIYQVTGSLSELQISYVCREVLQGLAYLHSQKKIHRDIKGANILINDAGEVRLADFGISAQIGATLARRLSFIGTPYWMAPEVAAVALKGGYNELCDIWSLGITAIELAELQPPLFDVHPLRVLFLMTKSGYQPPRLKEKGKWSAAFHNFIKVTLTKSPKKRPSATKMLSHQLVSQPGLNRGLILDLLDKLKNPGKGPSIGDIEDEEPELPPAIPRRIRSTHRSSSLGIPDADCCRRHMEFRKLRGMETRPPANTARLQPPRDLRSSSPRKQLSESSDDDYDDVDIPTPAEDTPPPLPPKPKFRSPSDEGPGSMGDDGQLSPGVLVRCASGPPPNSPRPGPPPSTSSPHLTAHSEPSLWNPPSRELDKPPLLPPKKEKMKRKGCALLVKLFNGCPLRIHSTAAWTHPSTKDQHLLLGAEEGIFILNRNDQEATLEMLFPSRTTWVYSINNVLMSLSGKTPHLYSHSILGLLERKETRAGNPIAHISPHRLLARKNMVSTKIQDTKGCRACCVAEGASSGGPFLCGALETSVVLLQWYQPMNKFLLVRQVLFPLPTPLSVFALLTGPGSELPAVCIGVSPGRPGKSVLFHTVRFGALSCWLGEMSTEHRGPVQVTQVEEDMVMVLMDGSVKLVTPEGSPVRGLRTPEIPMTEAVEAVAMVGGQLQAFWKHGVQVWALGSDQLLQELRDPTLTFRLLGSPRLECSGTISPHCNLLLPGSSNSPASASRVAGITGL
Serine/threonine-protein kinase 38-like (Homo sapiens), sequence (Q9Y2H1 2-464 limits assumed): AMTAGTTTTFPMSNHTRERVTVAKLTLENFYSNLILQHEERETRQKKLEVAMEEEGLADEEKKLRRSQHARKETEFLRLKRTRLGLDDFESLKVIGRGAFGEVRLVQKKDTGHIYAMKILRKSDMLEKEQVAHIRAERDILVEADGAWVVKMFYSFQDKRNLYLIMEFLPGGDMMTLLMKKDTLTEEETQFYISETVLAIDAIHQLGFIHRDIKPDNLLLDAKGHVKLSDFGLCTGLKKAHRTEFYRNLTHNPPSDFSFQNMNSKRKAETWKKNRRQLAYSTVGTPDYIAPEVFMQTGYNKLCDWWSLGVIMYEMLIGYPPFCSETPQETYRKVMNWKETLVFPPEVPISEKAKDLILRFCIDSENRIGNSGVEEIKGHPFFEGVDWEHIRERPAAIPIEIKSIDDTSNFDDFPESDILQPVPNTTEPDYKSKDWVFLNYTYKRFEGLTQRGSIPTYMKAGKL
Casein kinase I isoform delta (Homo sapiens), sequence (P48730 whole entry, looked up, the tested form may be a part, canonical isoform): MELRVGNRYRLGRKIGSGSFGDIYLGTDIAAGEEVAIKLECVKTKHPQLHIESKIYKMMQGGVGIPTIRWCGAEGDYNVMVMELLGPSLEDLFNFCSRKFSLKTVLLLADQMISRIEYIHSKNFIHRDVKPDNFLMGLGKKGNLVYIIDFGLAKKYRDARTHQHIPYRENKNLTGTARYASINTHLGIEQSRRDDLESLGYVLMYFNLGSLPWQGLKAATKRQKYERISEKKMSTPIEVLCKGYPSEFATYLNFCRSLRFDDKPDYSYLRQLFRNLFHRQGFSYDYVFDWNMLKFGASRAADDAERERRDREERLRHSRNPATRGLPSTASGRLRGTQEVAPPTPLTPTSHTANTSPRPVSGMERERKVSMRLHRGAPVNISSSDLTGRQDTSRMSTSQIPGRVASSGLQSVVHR
Receptor-interacting serine/threonine-protein kinase 4 (Homo sapiens), sequence (P57078 whole entry, the tested form may be a part, canonical isoform): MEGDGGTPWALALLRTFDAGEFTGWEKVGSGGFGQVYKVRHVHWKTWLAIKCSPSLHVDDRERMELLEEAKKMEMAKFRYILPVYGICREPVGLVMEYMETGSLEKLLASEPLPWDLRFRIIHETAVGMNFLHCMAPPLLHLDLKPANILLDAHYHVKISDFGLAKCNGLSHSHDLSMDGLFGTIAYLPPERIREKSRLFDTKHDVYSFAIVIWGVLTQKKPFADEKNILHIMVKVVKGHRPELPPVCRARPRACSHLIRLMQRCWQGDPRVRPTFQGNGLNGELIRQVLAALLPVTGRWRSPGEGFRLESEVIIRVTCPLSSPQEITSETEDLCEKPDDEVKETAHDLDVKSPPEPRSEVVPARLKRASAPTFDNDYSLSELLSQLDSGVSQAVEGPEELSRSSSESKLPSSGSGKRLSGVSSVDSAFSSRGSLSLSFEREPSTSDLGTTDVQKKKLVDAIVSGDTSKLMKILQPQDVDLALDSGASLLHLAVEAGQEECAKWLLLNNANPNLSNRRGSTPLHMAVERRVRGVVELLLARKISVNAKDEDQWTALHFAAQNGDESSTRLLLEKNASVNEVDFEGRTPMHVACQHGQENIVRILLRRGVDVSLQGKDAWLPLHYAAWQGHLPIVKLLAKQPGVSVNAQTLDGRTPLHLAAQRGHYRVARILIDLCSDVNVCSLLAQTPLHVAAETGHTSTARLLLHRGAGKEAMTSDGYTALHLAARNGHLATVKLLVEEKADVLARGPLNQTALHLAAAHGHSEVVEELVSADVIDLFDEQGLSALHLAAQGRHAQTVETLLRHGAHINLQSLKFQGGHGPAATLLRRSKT
Death-associated protein kinase 2 (Homo sapiens), sequence (Q9UIK4 whole entry, looked up, the tested form may be a part): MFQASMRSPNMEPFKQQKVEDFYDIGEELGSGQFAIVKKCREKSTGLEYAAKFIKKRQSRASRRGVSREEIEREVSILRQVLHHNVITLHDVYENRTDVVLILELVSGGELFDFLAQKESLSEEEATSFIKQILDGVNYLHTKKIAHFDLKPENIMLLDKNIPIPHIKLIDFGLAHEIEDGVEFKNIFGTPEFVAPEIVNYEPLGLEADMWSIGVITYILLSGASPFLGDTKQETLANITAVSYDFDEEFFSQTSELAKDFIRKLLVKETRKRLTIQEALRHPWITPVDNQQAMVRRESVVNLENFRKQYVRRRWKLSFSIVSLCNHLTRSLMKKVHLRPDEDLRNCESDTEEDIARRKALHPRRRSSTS
Serine/threonine-protein kinase 35 (Homo sapiens), sequence (Q8TDR2 whole entry, the tested form may be a part): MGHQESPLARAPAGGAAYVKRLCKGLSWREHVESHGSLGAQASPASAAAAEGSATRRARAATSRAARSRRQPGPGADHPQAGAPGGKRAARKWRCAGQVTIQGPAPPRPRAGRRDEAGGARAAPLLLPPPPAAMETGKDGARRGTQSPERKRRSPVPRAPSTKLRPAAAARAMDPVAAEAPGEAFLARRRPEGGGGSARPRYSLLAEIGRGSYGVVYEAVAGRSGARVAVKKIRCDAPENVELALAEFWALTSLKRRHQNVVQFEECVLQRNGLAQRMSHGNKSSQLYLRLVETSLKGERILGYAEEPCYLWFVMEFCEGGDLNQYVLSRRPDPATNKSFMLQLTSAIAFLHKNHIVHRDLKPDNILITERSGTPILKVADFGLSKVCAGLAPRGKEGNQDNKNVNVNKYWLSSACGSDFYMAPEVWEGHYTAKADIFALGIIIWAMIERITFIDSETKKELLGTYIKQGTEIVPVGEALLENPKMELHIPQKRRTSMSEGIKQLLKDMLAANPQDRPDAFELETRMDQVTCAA
Protein kinase C eta type (Homo sapiens), sequence (P24723 whole entry, the tested form may be a part): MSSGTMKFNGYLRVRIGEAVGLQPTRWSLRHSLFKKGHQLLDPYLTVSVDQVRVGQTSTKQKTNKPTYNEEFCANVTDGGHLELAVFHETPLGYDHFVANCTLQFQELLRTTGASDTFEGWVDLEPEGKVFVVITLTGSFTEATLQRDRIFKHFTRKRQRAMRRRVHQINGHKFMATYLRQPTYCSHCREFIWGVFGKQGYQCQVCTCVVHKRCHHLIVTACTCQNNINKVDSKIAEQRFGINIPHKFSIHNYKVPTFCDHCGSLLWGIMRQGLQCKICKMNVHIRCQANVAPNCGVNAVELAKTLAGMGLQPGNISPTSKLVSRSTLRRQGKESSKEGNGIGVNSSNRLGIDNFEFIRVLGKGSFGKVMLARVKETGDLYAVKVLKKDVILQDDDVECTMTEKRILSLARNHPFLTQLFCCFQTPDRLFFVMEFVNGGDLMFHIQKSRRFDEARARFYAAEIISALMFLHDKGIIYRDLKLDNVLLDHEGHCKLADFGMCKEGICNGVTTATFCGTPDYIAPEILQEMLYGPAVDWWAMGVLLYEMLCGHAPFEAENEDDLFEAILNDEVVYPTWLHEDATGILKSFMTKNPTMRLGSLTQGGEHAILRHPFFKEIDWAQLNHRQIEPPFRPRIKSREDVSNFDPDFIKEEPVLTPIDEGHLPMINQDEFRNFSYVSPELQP

COc1cc(OC)c(Cl)c(N2Cc3cnc(Nc4ccc(F)cc4)nc3N(C3CCN(C(=O)/C=C/CN(C)C)CC3)C2=O)c1Cl
Activity [1]: 98%
Activity [2]: 95%
Activity [3]: 100%
Activity [4]: 100%
Activity [5]: 100%
Activity [6]: 78%
Activity [7]: 48%
Activity [8]: 100%
Activity [9]: 94%
Activity [10]: 89%
Activity [11]: 100%
Activity [12]: 91%
Activity [13]: 32%
Activity [14]: 100%
Activity [15]: 96%
Activity [16]: 100%
Activity [17]: 100%
Activity [18]: 93%
Activity [19]: 95%
Activity [20]: 92%
Activity [21]: 100%
Activity [22]: 96%
